Experimental data published in ChEMBL document CHEMBL1781919, “Synthesis and anticonvulsant properties of 1-(amino-N-arylmethanethio)-3-(1-substituted benzyl-2, 3-dioxoindolin-5-yl) urea derivatives” (Eur J Med Chem, 2011).
Calls of active or inactive are those of the source. No cut-off for these calls is given here.

Tests used:
Mus musculus [1] = assay: Neurotoxicity in mouse assessed as electrically-induced clonic seizures at 100 mg/kg, ip after 1 hr by rotarod test; assay type: toxicity, organism-based; design: dose 100 mg/kg, route intraperitoneal; conditions: in vivo
Method in brief: (§1)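 Rotorod toxicity in mice given 100 mg/kg i.p., four per time point, alongside the 6 Hz test. The endpoint is inability to maintain balance on the rotorod. Score is N/F, the number of animals showing toxicity over the number tested.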

Mus musculus [2] = assay: Neurotoxicity in mouse assessed as electrically-induced clonic seizures at 100 mg/kg, ip after 4 hrs by rotarod test; assay type: toxicity, organism-based; design: dose 100 mg/kg, route intraperitoneal; conditions: in vivo; method in brief: as §1
Mus musculus [3] = assay: Anticonvulsant activity in mouse assessed as protection against subcutaneous pentylenetetrazole-induced seizures at 100 mg/kg, ip after 0.5 hrs; assay type: functional, organism-based; design: dose 100 mg/kg
Mus musculus [4] = assay: Anticonvulsant activity in mouse assessed as protection against subcutaneous pentylenetetrazole-induced seizures at 300 mg/kg, ip after 0.5 hrs; assay type: functional, organism-based; design: dose 300 mg/kg
Mus musculus [5] = assay: Anticonvulsant activity in mouse assessed as protection against electrically-induced seizure at 100 mg/kg, ip after 1 hr by 6Hz psychomotor seizure test; assay type: functional, organism-based; design: dose 100 mg/kg
Method in brief: (§2)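 Mice pretreated by i.p. injection at 100 mg/kg, then challenged through corneal electrodes at 6 Hz, 32 mA for 3 s, which elicits a psychomotor seizure in 97% of animals. Four mice per time point. Score is N/F, the number of animals protected over the number tested. Testing run under the NINDS Anticonvulsant Screening Program.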

Mus musculus [6] = assay: Neurotoxicity in mouse assessed as minimum motor impairment at 30 mg/kg, ip after 0.5 hrs by rotarod test; assay type: toxicity, organism-based; design: dose 30 mg/kg, route intraperitoneal; conditions: in vivo
Method in brief: (§3)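 Rotorod test for minimal motor impairment in mice given 30, 100 or 300 mg/kg i.p. at 0.01 mL/g, using sets of one, three and one animals, at 0.5 h and 4.0 h. Animals are observed at each dose and time. Score is N/F, the number showing toxicity over the number tested.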

[7] = Octanol-phosphate buffer partition coefficient, log P of the compound; assay type: physicochemical
Method in brief: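 Octanol and phosphate buffer partition run at room temperature (29 °C). After separation, the phases are membrane-filtered and drug in the aqueous phase is measured by UV. PC = (Ct − Ca)/Ca, where Ct is total drug concentration and Ca is aqueous-phase concentration.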

Mus musculus [8] = assay: Neurotoxicity in mouse assessed as minimum motor impairment at 30 mg/kg, ip after 4 hrs by rotarod test; assay type: toxicity, organism-based; design: dose 30 mg/kg, route intraperitoneal; conditions: in vivo; method in brief: as §3
Mus musculus [9] = assay: Anticonvulsant activity in mouse assessed as protection against subcutaneous pentylenetetrazole-induced seizures at 30 mg/kg, ip after 4 hrs; assay type: functional, organism-based; design: dose 30 mg/kg
Mus musculus [10] = assay: Anticonvulsant activity in mouse assessed as protection against maximal electroshock-induced seizures at 300 mg/kg, ip after 0.5 hrs; assay type: functional, organism-based; design: dose 300 mg/kg
Method in brief: (§4)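 Mouse Test 1: i.p. dosing at 0.01 mL/g. Sets of one, three and one animals receive 30, 100 and 300 mg/kg respectively, each tested at 0.5 h and 4.0 h. Score is N/F, the number of animals protected over the number tested. Screening performed by NINDS following the ADD program protocol.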

Mus musculus [11] = assay: Anticonvulsant activity in mouse assessed as protection against maximal electroshock-induced seizures at 30 mg/kg, ip after 0.5 hrs; assay type: functional, organism-based; design: dose 30 mg/kg; method in brief: as §4
Mus musculus [12] = assay: Anticonvulsant activity in mouse assessed as protection against subcutaneous pentylenetetrazole-induced seizures at 30 mg/kg, ip after 0.5 hrs; assay type: functional, organism-based; design: dose 30 mg/kg
Mus musculus [13] = assay: Anticonvulsant activity in mouse assessed as protection against subcutaneous pentylenetetrazole-induced seizures at 300 mg/kg, ip after 4 hrs; assay type: functional, organism-based; design: dose 300 mg/kg
Mus musculus [14] = assay: Neurotoxicity in mouse assessed as minimum motor impairment at 100 mg/kg, ip after 0.5 hrs by rotarod test; assay type: toxicity, organism-based; design: dose 100 mg/kg, route intraperitoneal; conditions: in vivo; method in brief: as §3
Mus musculus [15] = assay: Anticonvulsant activity in mouse assessed as protection against electrically-induced seizure at 100 mg/kg, ip after 2 hrs by 6Hz psychomotor seizure test; assay type: functional, organism-based; design: dose 100 mg/kg; method in brief: as §2
Mus musculus [16] = assay: Neurotoxicity in mouse assessed as minimum motor impairment at 300 mg/kg, ip after 0.5 hrs by rotarod test; assay type: toxicity, organism-based; design: dose 300 mg/kg, route intraperitoneal; conditions: in vivo; method in brief: as §3
Mus musculus [17] = assay: Anticonvulsant activity in mouse assessed as protection against electrically-induced seizure at 100 mg/kg, ip after 4 hrs by 6Hz psychomotor seizure test; assay type: functional, organism-based; design: dose 100 mg/kg; method in brief: as §2
Mus musculus [18] = assay: Anticonvulsant activity in mouse assessed as protection against maximal electroshock-induced seizures at 100 mg/kg, ip after 4 hrs; assay type: functional, organism-based; design: dose 100 mg/kg; method in brief: as §4
Mus musculus [19] = assay: Neurotoxicity in mouse assessed as electrically-induced clonic seizures at 100 mg/kg, ip after 0.25 hrs by rotarod test; assay type: toxicity, organism-based; design: dose 100 mg/kg, route intraperitoneal; conditions: in vivo; method in brief: as §1
Mus musculus [20] = assay: Neurotoxicity in mouse assessed as electrically-induced clonic seizures at 100 mg/kg, ip after 0.5 hrs by rotarod test; assay type: toxicity, organism-based; design: dose 100 mg/kg, route intraperitoneal; conditions: in vivo; method in brief: as §1
Mus musculus [21] = assay: Anticonvulsant activity in mouse assessed as protection against maximal electroshock-induced seizures at 30 mg/kg, ip after 4 hrs; assay type: functional, organism-based; design: dose 30 mg/kg; method in brief: as §4
Mus musculus [22] = assay: Anticonvulsant activity in mouse assessed as protection against electrically-induced seizure at 100 mg/kg, ip after 0.25 hrs by 6Hz psychomotor seizure test; assay type: functional, organism-based; design: dose 100 mg/kg; method in brief: as §2
Mus musculus [23] = assay: Neurotoxicity in mouse assessed as minimum motor impairment at 300 mg/kg, ip after 4 hrs by rotarod test; assay type: toxicity, organism-based; design: dose 300 mg/kg, route intraperitoneal; conditions: in vivo; method in brief: as §3
Mus musculus [24] = assay: Neurotoxicity in mouse assessed as minimum motor impairment at 100 mg/kg, ip after 4 hrs by rotarod test; assay type: toxicity, organism-based; design: dose 100 mg/kg, route intraperitoneal; conditions: in vivo; method in brief: as §3
Mus musculus [25] = assay: Neurotoxicity in mouse assessed as electrically-induced clonic seizures at 100 mg/kg, ip after 2 hrs by rotarod test; assay type: toxicity, organism-based; design: dose 100 mg/kg, route intraperitoneal; conditions: in vivo; method in brief: as §1
Mus musculus [26] = assay: Anticonvulsant activity in mouse assessed as protection against maximal electroshock-induced seizures at 100 mg/kg, ip after 0.5 hrs; assay type: functional, organism-based; design: dose 100 mg/kg; method in brief: as §4
Mus musculus [27] = assay: Anticonvulsant activity in mouse assessed as protection against electrically-induced seizure at 100 mg/kg, ip after 0.5 hrs by 6Hz psychomotor seizure test; assay type: functional, organism-based; design: dose 100 mg/kg; method in brief: as §2
Mus musculus [28] = assay: Anticonvulsant activity in mouse assessed as protection against subcutaneous pentylenetetrazole-induced seizures at 100 mg/kg, ip after 4 hrs; assay type: functional, organism-based; design: dose 100 mg/kg
Mus musculus [29] = assay: Anticonvulsant activity in mouse assessed as protection against maximal electroshock-induced seizures at 300 mg/kg, ip after 4 hrs; assay type: functional, organism-based; design: dose 300 mg/kg; method in brief: as §4

Row | SMILES | Activity (Mus musculus [1]) | Activity (Mus musculus [3]) | Activity (Mus musculus [4]) | Activity (Mus musculus [6]) | logP [7] | Activity (Mus musculus [8]) | Activity (Mus musculus [9]) | Activity (Mus musculus [10]) | Activity (Mus musculus [11]) | Activity (Mus musculus [12]) | Activity (Mus musculus [13]) | Activity (Mus musculus [14]) | Activity (Mus musculus [16]) | Activity (Mus musculus [18]) | Activity (Mus musculus [21]) | Activity (Mus musculus [23]) | Activity (Mus musculus [24]) | Activity (Mus musculus [26]) | Activity (Mus musculus [28]) | Activity (Mus musculus [29]) | further results
1 | O=C(NC(=S)Nc1ccccc1)Nc1ccc2c(c1)C(=O)C(=O)N2Cc1ccccc1Cl | Non-toxic | inactive | Active | Non-toxic | 3.18 | Non-toxic | inactive | Active | inactive | inactive | inactive | Non-toxic | Non-toxic | Active | inactive | Non-toxic | Non-toxic | inactive | inactive |  | Activity (Mus musculus [2]): Non-toxic; Activity (Mus musculus [5]): Active; Activity (Mus musculus [15]): inactive; Activity (Mus musculus [17]): inactive; Activity (Mus musculus [19]): Non-toxic; Activity (Mus musculus [20]): Non-toxic; Activity (Mus musculus [22]): Active; Activity (Mus musculus [25]): Non-toxic; Activity (Mus musculus [27]): Active
2 | COc1ccc(NC(=S)NC(=O)Nc2ccc3c(c2)C(=O)C(=O)N3Cc2ccccc2)cc1 | Non-toxic | inactive | Active | Non-toxic | 2.39 | Non-toxic | inactive | Active | inactive | inactive | inactive | Non-toxic | Non-toxic | inactive | inactive | Non-toxic | Non-toxic | inactive | inactive | Active | Activity (Mus musculus [2]): Non-toxic; Activity (Mus musculus [5]): inactive; Activity (Mus musculus [15]): inactive; Activity (Mus musculus [17]): inactive; Activity (Mus musculus [19]): Non-toxic; Activity (Mus musculus [20]): Non-toxic; Activity (Mus musculus [22]): Active; Activity (Mus musculus [25]): Non-toxic; Activity (Mus musculus [27]): Active
3 | COc1ccc(NC(=S)NC(=O)Nc2ccc3c(c2)C(=O)C(=O)N3Cc2ccccc2Cl)cc1 |  | inactive | inactive | Non-toxic | 3.24 | Non-toxic | inactive | inactive | inactive | inactive | inactive | Non-toxic | Non-toxic | inactive | inactive | Non-toxic | Non-toxic | inactive | inactive | inactive | 
4 | Cc1cccc(NC(=S)NC(=O)Nc2ccc3c(c2)C(=O)C(=O)N3Cc2ccccc2)c1 |  | inactive | inactive | Non-toxic | 2.92 | Non-toxic | inactive | inactive | inactive | inactive | inactive | Non-toxic | Non-toxic | inactive | inactive | Non-toxic | Non-toxic | inactive | inactive | inactive | 
5 | COc1ccccc1NC(=S)NC(=O)Nc1ccc2c(c1)C(=O)C(=O)N2Cc1ccccc1Cl |  | inactive | inactive | Non-toxic | 3.18 | Non-toxic | inactive | inactive | inactive | inactive | inactive | Non-toxic | Non-toxic | inactive | inactive | Non-toxic | Non-toxic | inactive | inactive | inactive | 
